Screens: PubChem BioAssay, several laboratories
This is a sample that favours compounds with a hit; in the whole collection about 2.4% have one here.
ROMK primary = modulators of human ROMK potassium channel | P48048 | 130,000 compounds, 2% hits | B-score at 10 µM | Tet-inducible ROMK, thallium flux fluorescence; actives lie on both sides;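 active = signal ratio slope over the read window, or its plate-corrected B-score, at least 3 SD from the plate mean, either direction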;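 also: B-score of the F/F0 ratio slope over 7 to 12 s after thallium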
Target sequence (P48048 whole entry, looked up): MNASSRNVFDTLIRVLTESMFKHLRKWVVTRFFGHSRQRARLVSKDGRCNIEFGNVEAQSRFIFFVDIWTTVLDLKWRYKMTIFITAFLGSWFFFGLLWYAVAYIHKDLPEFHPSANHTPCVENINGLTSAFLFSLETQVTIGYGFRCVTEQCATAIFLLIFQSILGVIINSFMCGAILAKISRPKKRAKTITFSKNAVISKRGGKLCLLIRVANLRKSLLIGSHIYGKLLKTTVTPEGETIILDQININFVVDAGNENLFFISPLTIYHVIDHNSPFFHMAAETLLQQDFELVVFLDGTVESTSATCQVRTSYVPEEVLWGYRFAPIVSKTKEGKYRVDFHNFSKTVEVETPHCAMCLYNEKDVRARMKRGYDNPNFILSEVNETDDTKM
Insulin prom inh = TRM-6 insulin promoter activity inhibition; TRM-6 cells (human fetal islet line), insulin promoter-eGFP reporter, imaging; reporter expression induced with tamoxifen; inhibition, % at 2 µM; 130,000 compounds, 0.9% hits; AID 1273;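 active = inhibition above the mean plus 3 SD, with well images judged a real hit on visual review, cut at about 60% in these data, passing the limit was not always enough; inconclusive = inhibition over the cutoff but images rejected on review; inactive = inhibition not above the cutoff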
bCat nuc transl = modulators of beta-catenin nuclear translocation. 190,000 compounds, 0.3% hits. HeLa beta-catenin nuclear translocation, immunofluorescence imaging. nuclear translocation activity, % at 5 µM. AID 1665;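 active = nuclear translocation activity above 50% at 5 µM, with a well cell count of 50 or more; inconclusive = wells under 50 cells across six images, flagged as toxic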;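 also: per-cell ratio of nuclear to cytoplasmic median beta-catenin stain intensity; plate controls were DMSO negative control for no effect and GSK-3 inhibitor IX positive control for full effect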
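Test system: HeLa cells, endogenous beta-catenin; Compound: single 5 µM dose plus 0.02–20 µM confirmation series; Times: compound exposure 24 h at 37°C; Signal: fluorescence imaging of beta-catenin antibody stain plus DAPI; Read-out: % activation, nuclear-to-cytoplasmic median beta-catenin signal ratio per cell.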
HSV replic up = HSV replication enhancement; HSV replication augmentation in cells, fold increase; maximum fold increase; 220,000 compounds, 0.005% hits; AID 1956; in the data active = maximum fold increase above about 1.5; inconclusive = no clear call, values can overlap the other calls; tested in PC3 cells
MT stabilizer = stabilizes microtubules in HeLa cells; AID 2205; 200,000 compounds, 0.83% hits; % tubulin-high responders, % at 10 µM; HeLa tubulin immunostaining HCS, 24 h; share of cells brighter than vehicle mean+2SD;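 active = plate Z-score above 3 for both tubulin-high and condensed-nucleus cell shares, with cell loss under 80%, at 10 µM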;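 also: anti alpha tubulin signal scored within the nucleus-defined area of each cell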
ROMK retest = human ROMK channel modulation, retest confirmation. shares compounds with ROMK primary. ROMK thallium flux, fluorescence ratio; hits give low values. normalized thallium flux (F/F0 slope) at 10 µM. 3,000 compounds, 54% hits. AID 1917;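 active = Flux at 10 µM at least 3 SD below or above vehicle control mean in one or both replicates; inconclusive = no clear call, values can overlap the other calls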
* = called active by the depositor; i = inactive; ? = inconclusive; . = no result shown.

SMILES	ROMK primary	Insulin prom inh	bCat nuc transl	HSV replic up	MT stabilizer	ROMK retest
CCOC(=O)C1CCN(C(=O)COc2cc(C)c(Br)cc2C)CC1	-4.9*	38	1	i	3	0.058*
COc1ccc(NC(=O)CSc2ccc3ccccc3c2)cc1S(=O)(=O)N1CCCCC1	0.011	19	-2	i	5	.
Cc1ccc(NC(=O)CSC(C)C(=O)NCCc2ccccn2)cc1 (stereo unspecified)	-2.8*	.	2	i	4	0.072
CCOc1ccccc1CNS(=O)(=O)c1ccc2[nH]c(=O)sc2c1	-3.5*	.	.	i	2	0.075
CCN(c1ccccc1)S(=O)(=O)c1ccc(OC)c(OC)c1	-0.19	.	-4	i	1	.
Cc1ccnc(NS(=O)(=O)c2ccc(NS(=O)(=O)c3ccccc3)cc2)n1	.	-314	-3	i	3	.
COc1cccc2sc(Nc3nnc(-c4ccc(F)cc4)o3)nc12	.	.	0	i	9	0.17*
CC(=O)N1CCN(C2=NC(=O)/C(=C\c3cccs3)S2)CC1	-6.7*	.	-1	i	1	0.083
O=C(NC(=S)N1CCOCC1)c1ccc([N+](=O)[O-])cc1	0	.	-1	i	4	.
COc1cccc(/C=N/n2c(C)nc3ccccc32)c1OC	-2.7	-27	0	i	3	0.074
COC(=O)c1c(C)nc(C)c2c(=O)oc3ccccc3c12	.	-11	-2	i	4	?
O=C(C1CCCN(S(=O)(=O)c2cccc3cccnc23)C1)N1CCN(c2ccc(F)cc2)CC1 (stereo unspecified)	.	.	2	i	8	0.071
Nc1nc(-c2ccc3c(c2)CCO3)cs1	-3	.	0	i	2	.
CCCC(=O)Nc1nc(C)c(-c2csc(Nc3ccccc3C)n2)s1	-15*	.	4	i	4	?
CN(C(=O)CO/N=C/c1ccc(OC(F)F)cc1)C1CCS(=O)(=O)C1 (stereo unspecified)	-10*	.	-2	i	3	0.073
COCc1cc(C)nc(SCC(=O)Nc2ccc(C)c(C)c2)c1C#N	0.67	.	1	i	3	.
O=C(CN(C1CCCCC1)S(=O)(=O)c1ccc(F)cc1)NCCCO	0.1	47	0	i	4	.
CCCCCn1c(=N)n(CC(O)COc2ccccc2OC)c2ccccc21 (stereo unspecified)	.	.	-2	i	3	0.048*
CCn1c(=O)c([N+](=O)[O-])c(NCCN(C)C)c2ccccc21	0.079	.	-1	i	2	.
CCCS(=O)(=O)N1CCC(C(=O)NCCCN2CCC(Cc3ccccc3)CC2)CC1	-4.3*	6	0	i	1	0.077
COc1ccc2c(c1OC)C(=O)OC2Nc1nc(-c2cc3ccccc3oc2=O)cs1 (stereo unspecified)	.	-52	2	i	1	0.04*
CN(CCn1ccnc1)Cc1cn(-c2ccccc2)nc1-c1ccc2c(c1)OCO2	-4.6*	-17	-1	i	4	0.052*
CC(=O)OC(C(=O)NCc1ccco1)c1ccncc1 (stereo unspecified)	1	15	-2	i	1	.
CC1=NN(C(=O)c2ccccc2Cl)C(O)(c2cccnc2)C1 (stereo unspecified)	0.25	50	0	i	4	?
COc1cc(-c2nc3ccccn3c2/N=C/c2cc(OC)c(O)cc2Cl)ccc1O	0.12	.	0	i	6	.
SMILES	ROMK primary	Insulin prom inh	bCat nuc transl	HSV replic up	MT stabilizer	ROMK retest
Cc1c(Cc2ccccc2)c(=O)n2c([nH]c3ccccc32)c1C#N	.	.	2	i	.	.
O=CNC(Cc1ccccc1)C(=O)O (stereo unspecified)	2.2*	7	.	i	3	0.075
O=C(CCCN1C(=O)c2ccccc2C1=O)NC1CCCCCC1	1.2*	-32	-3	i	2	0.081
O=C1Nc2ccccc2C1(O)C/C(=N/O)c1ccccc1 (stereo unspecified)	0.06	10	-5	i	3	.
O=C(Nc1ccc(N2CCN(c3ncccc3C(F)(F)F)CC2)nc1)c1cccs1	.	.	4	i	.	0.074
Clc1ccc(-c2nnc3sc(-c4ccc(Br)o4)nn23)c(Cl)c1	.	.	3	.	2	.
CN1CCN(c2ccc([N+](=O)[O-])cc2/C=N/NC(=O)c2cccc([N+](=O)[O-])c2)CC1	-2.3*	10	-3	i	3	0.058*
CCC(CNc1cc(OC)cc2cccnc12)NC1CCCCC1 (stereo unspecified)	.	.	1	i	.	0.054*
COC(=O)C1=C(C(C)=O)C(c2ccc(C)cc2)n2nnnc2N1 (stereo unspecified)	-0.073	14	-3	i	1	.
Cc1ccnc(NC(=O)CCC(=O)N(CC(=O)NC2CCCCC2)Cc2cccs2)c1	-0.28	-100	-1	i	5	0.077
O=C(Nc1ccccc1Oc1ccccc1)c1ccccc1F	-1	2	.	i	2	.
Clc1cccc(-c2ccc(CNCCCN3CCOCC3)o2)c1	-3.3	.	4	i	4	.
CC(C)(CO)NCC#Cc1ccccc1	0.49	.	-4	i	4	.
O=C(NC1CCCCC1)C(c1ccc(F)cc1)N(Cc1ccco1)C(=O)Cn1nnc2ccccc21 (stereo unspecified)	-0.17	.	0	i	2	.
COC(=O)c1c(-c2cccc(OC)c2)csc1N	.	.	0	i	5	.
CC1CCCCN1CCCNC(=O)c1ccc2c(=O)n(CCc3ccccc3)c(=O)[nH]c2c1 (stereo unspecified)	-3*	0	-12	i	1	?
O=C(CN(CCc1ccccc1)S(=O)(=O)c1ccc(Br)cc1)N/N=C/c1ccccc1C(=O)O	0	-33	-2	i	5	.
Cc1ccccc1Nc1nc(N)nc(COC(=O)c2cccc(S(=O)(=O)NCc3ccccc3)c2)n1	-3.8*	-31	-1	i	2	0.047*
Brc1ccc(-c2ccc(/C=N/Nc3nc(N4CCOCC4)nc(N4CCOCC4)n3)o2)cc1	0.11	-67	-3	i	3	0.075
Cc1cn(Cc2ccccc2Cn2cc(C)c(=O)[nH]c2=O)c(=O)[nH]c1=O	0.23	.	0	i	.	.
COc1ccccc1N=Cc1c(C)c(C#N)c2[nH]c3ccccc3n2c1=O	-3.3*	.	-2	i	1	0.067*
O=C(C1CCN(S(=O)(=O)N2CCCCC2)CC1)N1CCCCC1	0.86	-79	-4	i	5	.
CCOC(=O)N1CCN(c2ccc(S(=O)(=O)N(Cc3ccccc3)Cc3ccccc3)cn2)CC1	.	-27	-2	i	6	0.075
CN=C1SC(CC(=O)Nc2ccc(F)cc2F)C(=O)N1/N=C/c1ccc(OC(F)F)c(OC)c1 (stereo unspecified)	0.034	.	0	i	3	.
